According to ChEMBL document CHEMBL3585248, “Amorfrutins Are Natural PPARγ Agonists with Potent Anti-inflammatory Properties” (J Nat Prod, 2015):
Active and inactive are the calls of the source. No cut-off for these calls is given here.

Columns and labels:
HT-29 [1] = experiment: Cytotoxicity against human HT-29 cells assessed as cell viability at 10 uM after 54 hrs by CytoTox-Glo assay; format: cell-based; settings: ht-29, 54 h
[2] = biological target: T1, Peroxisome proliferator-activated receptor gamma (Homo sapiens) (UniProt P37231); experiment: Agonist activity at PPARgamma in human HT29 cells assessed as reduction in TNFalpha-induced COX2 gene expression at 10 uM after 48 hrs by real-time qPCR analysis; format: cell-based; settings: HT-29
T1 sequence (whole entry): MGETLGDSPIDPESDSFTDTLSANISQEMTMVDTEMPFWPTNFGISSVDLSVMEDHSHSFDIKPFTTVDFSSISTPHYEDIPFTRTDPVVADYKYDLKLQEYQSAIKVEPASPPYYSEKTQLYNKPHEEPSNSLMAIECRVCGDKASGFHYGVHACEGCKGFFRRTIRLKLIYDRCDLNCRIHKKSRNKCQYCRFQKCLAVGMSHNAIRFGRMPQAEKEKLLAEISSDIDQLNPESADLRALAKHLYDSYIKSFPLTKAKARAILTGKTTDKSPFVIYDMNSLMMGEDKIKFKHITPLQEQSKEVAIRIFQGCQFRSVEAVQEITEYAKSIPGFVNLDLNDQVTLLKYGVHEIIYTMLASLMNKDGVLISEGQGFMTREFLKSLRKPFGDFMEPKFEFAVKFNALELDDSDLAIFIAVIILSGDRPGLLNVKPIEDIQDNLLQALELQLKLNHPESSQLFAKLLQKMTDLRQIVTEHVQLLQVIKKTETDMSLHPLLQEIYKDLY
Outline: (§1)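 HT-29 cells pretreated 48 h with 10 μM compound in 0.1% DMSO, then stimulated 6 h with 1 ng/mL TNF-α. Total RNA isolated with DNase digestion, reverse-transcribed, then SYBR Green qPCR run for 40 cycles. Expression normalized to GAPDH by 2−ΔΔCt and reported relative to DMSO-treated cells. Biological triplicates, mean ± SD; one-way ANOVA with Dunnett's test.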

[3] = biological target: T1, Peroxisome proliferator-activated receptor gamma (Homo sapiens); experiment: Agonist activity at PPARgamma in human HT29 cells assessed as reduction in TNFalpha-induced GROalpha gene expression at 10 uM after 48 hrs by real-time qPCR analysis; format: cell-based; settings: HT-29; outline: as §1
[4] = biological target: T1, Peroxisome proliferator-activated receptor gamma (Homo sapiens); experiment: Agonist activity at PPARgamma in human HT29 cells assessed as reduction in TNFalpha-induced IL8 gene expression at 10 uM after 48 hrs by real-time qPCR analysis; format: cell-based; settings: HT-29; outline: as §1
[5] = biological target: T1, Peroxisome proliferator-activated receptor gamma (Homo sapiens); experiment: Agonist activity at PPARgamma in human HT29 cells assessed as reduction in TNFalpha-induced MIP3alpha gene expression at 10 uM after 48 hrs by real-time qPCR analysis; format: cell-based; settings: HT-29; outline: as §1
[6] = biological target: T1, Peroxisome proliferator-activated receptor gamma (Homo sapiens); experiment: Agonist activity at PPARgamma in human HT29 cells assessed as reduction in TNFalpha-induced GROgamma gene expression at 10 uM after 48 hrs by real-time qPCR analysis; format: cell-based; settings: HT-29; outline: as §1
[7] = biological target: T1, Peroxisome proliferator-activated receptor gamma (Homo sapiens); experiment: Agonist activity at PPARgamma in human HT29 cells assessed as reduction in TNFalpha-induced IL-1beta gene expression at 10 uM after 48 hrs by real-time qPCR analysis; format: cell-based; settings: HT-29; outline: as §1
[8] = biological target: T1, Peroxisome proliferator-activated receptor gamma (Homo sapiens); experiment: Agonist activity at PPARgamma in human HT29 cells assessed as reduction in TNFalpha-induced IL8 gene expression in PPARgamma knockdown human HT29 cells at 10 uM after 48 hrs by real-time qPCR analysis; format: cell-based; settings: HT-29
Outline: (§2)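 PPARγ knocked down in HT-29 cells by transfection with 30 nM siRNA, with negative-control siRNA alongside. Cells then given 10 μM compound for 48 h and 1 ng/mL TNF-α for 6 h. Marker mRNA measured by SYBR Green qPCR, normalized to GAPDH by 2−ΔΔCt. Biological triplicates.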

[9] = biological target: T1, Peroxisome proliferator-activated receptor gamma (Homo sapiens); experiment: Agonist activity at PPARgamma in human HT29 cells assessed as reduction in TNFalpha-induced GROalpha gene expression in PPARgamma knockdown human HT29 cells at 10 uM after 48 hrs by real-time qPCR analysis; format: cell-based; settings: HT-29; outline: as §2
[10] = biological target: T1, Peroxisome proliferator-activated receptor gamma (Homo sapiens); experiment: Agonist activity at PPARgamma in human HT29 cells assessed as reduction in TNFalpha-induced COX2 gene expression in PPARgamma knockdown human HT29 cells at 10 uM after 48 hrs by real-time qPCR analysis; format: cell-based; settings: HT-29; outline: as §2
[11] = biological target: T1, Peroxisome proliferator-activated receptor gamma (Homo sapiens); experiment: Agonist activity at PPARgamma in human HT29 cells assessed as reduction in TNFalpha-induced MIP3alpha gene expression in PPARgamma knockdown human HT29 cells at 10 uM after 48 hrs by real-time qPCR analysis; format: cell-based; settings: HT-29; outline: as §2
[12] = biological target: T1, Peroxisome proliferator-activated receptor gamma (Homo sapiens); experiment: Agonist activity at PPARgamma in human HT29 cells assessed as reduction in TNFalpha-induced MIP3alpha gene expression in at 10 uM after 48 hrs by ELISA; format: cell-based; settings: HT-29
Outline: (§3)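 HT-29 cells in DMEM-F12 with 5% FBS, seeded a day ahead; 10 μM compound or 0.1% DMSO control for 48 h, then 1 ng/mL TNF-α for 6 h. Culture supernatants centrifuged at 4 °C, stored at −80 °C. Secreted MIP-3α/CCL20, IL-8 and GRO-α quantified by ELISA. Mean ± SD; compared with TNF-α alone.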

[13] = biological target: T1, Peroxisome proliferator-activated receptor gamma (Homo sapiens); experiment: Agonist activity at PPARgamma in human HT29 cells assessed as reduction in TNFalpha-induced IL8 gene expression in at 10 uM after 48 hrs by ELISA; format: cell-based; settings: HT-29; outline: as §3
[14] = biological target: T1, Peroxisome proliferator-activated receptor gamma (Homo sapiens); experiment: Agonist activity at PPARgamma in human HT29 cells assessed as reduction in TNFalpha-induced GRO-alpha gene expression in at 10 uM after 48 hrs by ELISA; format: cell-based; settings: HT-29; outline: as §3
HT-29 [15] = experiment: Cytotoxicity against human HT-29 cells assessed as reduction in cell viability after 54 hrs by CytoTox-Glo assay; settings: HT-29, 54 h
HT-29 [16] = experiment: Cytotoxicity against human HT-29 cells assessed as cell viability up to 5 uM after 54 hrs by CytoTox-Glo assay; format: cell-based; settings: ht-29, 54 h

COc1cc(CCc2ccccc2)c(C(=O)O)c(O)c1CC=C(C)C [AMORFRUTIN A]
Activity (HT-29 [1]): Non-toxic
inhibition [2]: Active
inhibition [3]: Active
inhibition [4]: Active
inhibition [5]: Active
inhibition [6]: inactive
inhibition [7]: inactive
inhibition [8]: inactive
inhibition [9]: inactive
inhibition [10]: Active
inhibition [11]: Active
Activity [12]: Active
Activity [13]: Active
Activity [14]: Active
IC50 (HT-29 [15]): 50.8 µM

COc1cc(CCc2ccccc2)c(C(=O)O)c(O)c1C/C=C(\C)CCC=C(C)C
Activity (HT-29 [16]): Non-toxic
IC50 (HT-29 [15]): 30.5 µM
